Measured values as given in ChEMBL document CHEMBL5236602, “Synthesis and Characterization of NUC-7738, an Aryloxy Phosphoramidate of 3'-Deoxyadenosine, as a Potential Anticancer Agent” (J Med Chem, 2022).

Legend:
[1] = Prodrug conversion in human RL cells assessed as fold increase in 3'-dATP level at 50 uM incubated for 2 hrs by LC-MS/MS analysis relative to 3'-Deoxyadenosine; assay type: ADME, cell-based
THP-1 = test: Cytotoxicity against human THP-1 cells assessed as maximum cell growth inhibition incubated for 72 hrs by MTS assay relative to control; assay type: functional
Outline: (§1)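 Cells from the 20-line panel were seeded the day before dosing, then exposed to compound for 72 h. MTS was added, followed by 4 h at 37 °C, and absorbance was read. Nine serial 3.16-fold dilutions were tested, top 198 μM, in duplicate. MI% is the maximum inhibitory effect across the tested concentration range.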

RPMI-8226 [2] = test: Cytotoxicity against human RPMI-8226 cells assessed as cell death incubated for 72 hrs by MTS assay; assay type: functional; details: read-out: LC50 (the source's name)
Outline: (§2)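 Contracted MTS assay. Cells seeded the day before treatment and exposed 72 h to nine serial concentrations (3.16-fold steps, top 198 μM), tested in duplicate. MTS added, then 4 h at 37 °C and absorbance read. LC50 is the concentration killing 50% of cells. MI% is the maximum inhibition over the tested range.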

KG-1 = test: Cytotoxicity against human KG-1 cells assessed as maximum cell growth inhibition incubated for 72 hrs by MTS assay relative to control; assay type: functional; outline: as §1
HL-60 = test: Cytotoxicity against human HL-60 cells assessed as cell death incubated for 72 hrs by MTS assay; assay type: functional; details: read-out: LC50 (the source's name); outline: as §2
Z-138 = test: Cytotoxicity against human Z138 cells assessed as maximum cell growth inhibition incubated for 72 hrs by MTS assay relative to control; assay type: functional; outline: as §1
Jurkat [3] = test: Cytotoxicity against human Jurkat cells assessed as maximum cell growth inhibition incubated for 72 hrs by MTS assay relative to control; assay type: functional; outline: as §1
BXPC-3 = test: Cytotoxicity against human BXPC-3 cells assessed as maximum cell growth inhibition incubated for 72 hrs by MTS assay relative to control; assay type: functional; outline: as §1
HEL 92.1.7 = test: Cytotoxicity against human HEL 92.1.7 cells assessed as cell death incubated for 72 hrs by MTS assay; assay type: functional; details: read-out: LC50 (the source's name); outline: as §2
MOLT-4 = test: Cytotoxicity against human MOLT-4 cells assessed as maximum cell growth inhibition incubated for 72 hrs by MTS assay relative to control; assay type: functional; outline: as §1
MIA PaCa-2 = test: Cytotoxicity against human MIA PaCa-2 cells assessed as cell death incubated for 72 hrs by MTS assay; assay type: functional; details: read-out: LC50 (the source's name); outline: as §2
K562 = test: Potency index, ratio of 3'-Deoxyadenosine LC50 to test compound LC50 for cytotoxicity against human K562 cells assessed as cell death incubated for 72 hrs by MTS assay; assay type: functional
RPMI-8226 [4] = test: Cytotoxicity against human RPMI-8226 cells assessed as maximum cell growth inhibition incubated for 72 hrs by MTS assay relative to control; assay type: functional; outline: as §1
Jurkat [5] = test: Cytotoxicity against human Jurkat cells assessed as cell death incubated for 72 hrs by MTS assay; assay type: functional; details: read-out: LC50 (the source's name); outline: as §2
MCF7 = test: Cytotoxicity against human MCF7 cells assessed as maximum cell growth inhibition incubated for 72 hrs by MTS assay relative to control; assay type: functional; outline: as §1

In the case of `C[C@@H](NP(=O)(OC[C@@H]1C[C@@H](O)[C@H](n2cnc3c(N)ncnc32)O1)Oc1cccc2ccccc12)C(=O)OCc1ccccc1` (stereo not given in full), the “fold change (FC)” value [1] is reported as 3, the Imax (THP-1) is reported as 99% and the CC50 (RPMI-8226 [2]) is reported as 19 µM. The Imax (KG-1) was 100%, the CC50 (HL-60) was 6.37 µM and the Imax (Z-138) was 100%. The Imax (Jurkat [3]) was 100%, the Imax (BXPC-3) was 90% and the CC50 (HEL 92.1.7) was 2.94 µM. For the same compound, the Imax (MOLT-4) was 100%, the CC50 (MIA PaCa-2) was 3.73 µM and the RatioLC50 (K562) was 3. For the same compound, the Imax (RPMI-8226 [4]) was 102%, the CC50 (Jurkat [5]) was 0.9 µM and the Imax (MCF7) was 99%.
